Assay outcomes: PubChem, several laboratories
Compounds with a hit are over-represented: about 3.7% of the library has one in this group of screens.
UPR CHOP act – apoptotic UPR (CHOP) activation | CHO-CHOP luciferase reporter, luminescence; percent of tunicamycin response over DMSO baseline | actives 0.34% (n = 330,000) | AID 449763 | activation, % at 10 µM;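 active means at 10 µM dose, activation of 40% or more, normalized to positive control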;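 further: 100% = tunicamycin at 10 µg/mL and 0% = DMSO alone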
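Assay system: CHO cells with stable CHOP pathway luciferase reporter; Buffer or medium: F12 plus 10% serum; Times: 16-18 h cell attachment, then 6 h compound exposure, 37 °C; Signal: luciferase luminescence; Read-out basis: percent activation relative to tunicamycin control; Control set: tunicamycin high control, DMSO low control.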
Mdm2 MdmX PPI – disrupts the human Mdm2-MdmX interaction. O15151+Q00987. SaOS-2 split-luciferase Mdm2/MdmX complementation, luminescence. inhibition, % at 8 µM. actives 3% (n = 330,000);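 active means inhibition of at least 50% at 8 µM in the primary screen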
XBP1 UPR activ – adaptive UPR (XBP1) activation; CHO-XBP1 luciferase reporter, IRE1-XBP1 UPR activation, luminescence; percent of tunicamycin response, DMSO as zero; activation, % at 20 µM; actives 0.33% (n = 330,000); AID 463104;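 active means versus positive control, 20 µM dose yields 30% or more activation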;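 further: 100% = tunicamycin at 10 µg/mL and 0% = DMSO only wells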
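Material – CHO cell line with stable XBP1 luciferase reporter · Buffer or medium – F12 plus 10% FBS · Compound – single point, 20 µM final compound, 1% DMSO · Schedule – 16-18 h cell attachment at 37 °C, then 6 h compound exposure · Signal – Steady-Glo luminescence read · Benchmarks – high control tunicamycin 10 µg/mL final, low control DMSO vehicle only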
MDM2 E3 inh – blocks human Mdm2 ubiquitin ligase activity. Q00987. AID 1230. signal enhancement, % at 5 µM. cell-based MDM2 ubiquitination luciferase reporter, 2 h; 0 = plate control, 100 = twice control, blank-subtracted. actives 0.11% (n = 210,000);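 active means signal enhancement of 30% or more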;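 further: luminescence tracks abundance of the self-degrading MDM2-luciferase fusion protein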
Target sequence (Q00987 whole entry, looked up, the tested form may be a part): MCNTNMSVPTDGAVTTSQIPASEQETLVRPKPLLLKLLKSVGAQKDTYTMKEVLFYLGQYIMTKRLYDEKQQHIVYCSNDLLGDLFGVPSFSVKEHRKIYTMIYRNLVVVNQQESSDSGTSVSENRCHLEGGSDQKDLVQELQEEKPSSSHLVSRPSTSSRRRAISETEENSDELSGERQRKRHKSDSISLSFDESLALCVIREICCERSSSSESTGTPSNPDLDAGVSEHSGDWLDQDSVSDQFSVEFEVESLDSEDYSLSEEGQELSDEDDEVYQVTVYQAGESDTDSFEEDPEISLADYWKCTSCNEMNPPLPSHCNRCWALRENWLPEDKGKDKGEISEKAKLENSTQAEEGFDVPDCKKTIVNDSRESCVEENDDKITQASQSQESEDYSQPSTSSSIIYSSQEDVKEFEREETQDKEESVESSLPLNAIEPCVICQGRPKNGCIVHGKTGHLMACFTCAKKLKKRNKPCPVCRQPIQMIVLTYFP
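Test system: stable mammalian line carrying autodegrading MDM2–luciferase fusion reporter; quantity: 2000 cells in each well; times: 4 h cell settling then 2 h compound exposure, 37 °C; detection: luminescence with SteadyLite reagent, 15 min at room temperature; evaluation: percent signal gain over controls, blank-subtracted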
Dynein cargo inh – blocks dynein driven cargo transport along microtubules | AID 1381 | actives 0.47% (n = 220,000) | 3617.4 mouse cells, GR-EGFP nuclear translocation imaging; test concentration mostly 20 µM; stimulated with dexamethasone, 1 µM; hits give low values | z-score, hits read low;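 active means plate z-score of nuclear minus cytoplasmic receptor signal below a set negative limit, without overly bright fluorescence or cell loss, cut at about -3.5 in these data, passing the limit was not always enough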;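 further: z-score of nuclear minus cytoplasmic ring GR-EGFP intensity difference per well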
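Buffer or medium: tetracycline-free induction medium containing charcoal-stripped FBS / Reagent: dexamethasone agonist, 1.0 µM final, for 30 min / Technique: automated 10x imaging of fixed Hoechst-stained cells / Times: induction 48 h, compound 1 h, agonist 30 min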
B2AR ag – human beta-2 adrenergic receptor agonism by FAP | P07550 | Am2.2-beta2AR cells, FAP receptor internalization, flow cytometry | response, % (no concentration beside the values) | actives 0.43% (n = 340,000);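 active means response above a set limit, near 3 SD of response in nonfluorescent compounds, cut at about 42% in these data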
Dynein inh conf – dynein cargo transport inhibition, confirmation. shares compounds with Dynein cargo inh. 3617.4 GR-EGFP nuclear translocation imaging, dexamethasone-induced. calls only at 20 µM. actives 69% (n = 1,000);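 active means inhibition of receptor movement into the nucleus at or above a set limit in both runs, with normal cell brightness and cell count; inconclusive means limit reached in only one run, brightness and count normal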;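 further: dexamethasone at 1 µM final in well for 30 min; nuclear minus cytoplasmic GR-EGFP mean intensity difference in channel 2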
CHOP UPR conf – apoptotic UPR (CHOP) activation, confirmed. CHO-CHOP cells, CHOP-luciferase reporter luminescence; percent of tunicamycin response, DMSO as zero. actives 64% (n = 1,000). activation, % at 10 µM. shares compounds with UPR CHOP act; in the data active means activation above about 33%;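 further: 0% = DMSO wells and 100% = tunicamycin 10 µg/mL wells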
Mdm2-MdmX conf – confirmation of human Mdm2/MdmX interaction inhibitors; shares compounds with Mdm2 MdmX PPI; Mdm2-MdmX binding, luminescent assay; inhibition, % at 8 µM; actives 55% (n = 10,000); AID 489028; in the data active means inhibition above about 40%
FLuc counter – counter-screen for Mdm2/MdmX inhibitors: full-length luciferase | SaOS-2 full-length luciferase counterscreen, luminescence | actives 77% (n = 6,200) | inhibition, % at 8 µM | shares compounds with Mdm2 MdmX PPI;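 active means mean inhibition at 8 µM reaching about 37%, which flags the compound as non-specific, limit read from the data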;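 further: p53-null SaOS-2 cells with luciferase driven by a doxycycline-inducible promoter; compound on cells about two nights before reading with doxycycline added after day one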
* marks the source's active call; other numbers are inactive results.

What do the screens show for `CC/C(=N\N1CCCCCC1)c1c(O)n(-c2ccc(C)cc2)c(=O)[nH]c1=O`?
UPR CHOP act: 6; Mdm2 MdmX PPI: 6; XBP1 UPR activ: -3; MDM2 E3 inh: -5; Dynein cargo inh: 2.1; B2AR ag: -8

What do the screens show for `COc1cccc2c1O[C@H]1C(=O)CC[C@H]3CN(C)CCC231` (some centres undefined)?
UPR CHOP act: -1; Mdm2 MdmX PPI: 4; XBP1 UPR activ: 1; B2AR ag: 1

Results for Cc1cc([N+](=O)[O-])c2ccccc2[n+]1[O-] ?
UPR CHOP act: -4; Mdm2 MdmX PPI: 99*; XBP1 UPR activ: -6; MDM2 E3 inh: -15; Dynein cargo inh: -4.5*; B2AR ag: 8; Dynein inh conf: active; Mdm2-MdmX conf: 100*; FLuc counter: 51*

How did CC1(C)C[C@H]2C=C(C=O)[C@]3(C=O)C[C@]3(C)[C@H]2C1 do in these assays?
UPR CHOP act: -9; Mdm2 MdmX PPI: 100*; XBP1 UPR activ: -9; MDM2 E3 inh: -25; Dynein cargo inh: -5.1; B2AR ag: 23; Dynein inh conf: active; Mdm2-MdmX conf: 100*; FLuc counter: -1

What do the screens show for `CN1CSC(=S)N(C)C1`?
UPR CHOP act: 40*; Mdm2 MdmX PPI: 16; XBP1 UPR activ: -2; MDM2 E3 inh: -5; Dynein cargo inh: -1; B2AR ag: 7; CHOP UPR conf: 30

Results for CCCCn1c(O)c(C(CC)=NCc2ccc3c(c2)OCO3)c(=O)[nH]c1=O ?
UPR CHOP act: 3; Mdm2 MdmX PPI: -19; XBP1 UPR activ: 1; MDM2 E3 inh: -12; Dynein cargo inh: 1; B2AR ag: 1

What do the screens show for `CCC(=NCCO)c1c(O)n(-c2ccc(Cl)cc2)c(=O)[nH]c1=O`?
UPR CHOP act: -1; Mdm2 MdmX PPI: 11; XBP1 UPR activ: 0; MDM2 E3 inh: 10; Dynein cargo inh: -0.81; B2AR ag: 6

What do the screens show for `N#Cc1ccc(C(=O)N2Cc3cnnn3-c3ccccc3C2C#N)cc1` (centres undefined)?
B2AR ag: 0

What do the screens show for `Cc1cc(C)nc(NS(=O)(=O)c2ccc(N=Cc3c(O)n(C)c(=O)n(C)c3=O)cc2)n1`?
UPR CHOP act: 1; Mdm2 MdmX PPI: 11; XBP1 UPR activ: 3; MDM2 E3 inh: -9; Dynein cargo inh: -0.69; B2AR ag: 0

What do the screens show for `Cc1ccc(-c2nc(N(C)C3CCN(C)CC3)c3ccccc3n2)cc1`?
UPR CHOP act: 1; Mdm2 MdmX PPI: 40; XBP1 UPR activ: 2; MDM2 E3 inh: -16; Dynein cargo inh: 3.5; B2AR ag: 5

How did O=C(Cn1cnc2sc3c(c2c1=O)CCCC3)NCCCC(=O)N1CCC2(CC1)OCCO2 do in these assays?
UPR CHOP act: -2; Mdm2 MdmX PPI: -7; XBP1 UPR activ: -2; MDM2 E3 inh: -18; Dynein cargo inh: -0.41; B2AR ag: -26

How did C/C(=C\c1ccc(N(C)C)cc1)[N+](=O)[O-] do in these assays?
UPR CHOP act: 224*; Mdm2 MdmX PPI: 100*; XBP1 UPR activ: -1; MDM2 E3 inh: -3; Dynein cargo inh: -4.5*; B2AR ag: 15; Dynein inh conf: active; CHOP UPR conf: 150*; Mdm2-MdmX conf: 31

Results for O=C1NC(=O)N(Cc2ccccc2)C(=O)/C1=C\C=C\c1ccco1 ?
UPR CHOP act: 161*; Mdm2 MdmX PPI: 66*; XBP1 UPR activ: -1; MDM2 E3 inh: 29; Dynein cargo inh: -4.4*; B2AR ag: 67*; Dynein inh conf: active; CHOP UPR conf: 186*; Mdm2-MdmX conf: 13

What do the screens show for `COc1ccccc1C1C([N+](=O)[O-])=C(N)Oc2c1c(=O)oc1ccccc21` (centres undefined)?
UPR CHOP act: 0; Mdm2 MdmX PPI: -7; XBP1 UPR activ: 0; MDM2 E3 inh: -12; Dynein cargo inh: -0.29; B2AR ag: -5

How did C=CCN1C(=O)/C(=C/c2cc(C)n(-c3cccnc3)c2C)C(=O)NC1=S do in these assays?
MDM2 E3 inh: -12; Dynein cargo inh: -6.5*; B2AR ag: 20; Dynein inh conf: inactive

What do the screens show for `Cc1ccc(-c2cc(-c3ccccc3)cc(-c3ccccc3)[n+]2-c2ccc(C(=O)O)cc2)cc1`?
UPR CHOP act: 0; Mdm2 MdmX PPI: 1; XBP1 UPR activ: 1; B2AR ag: -17

How did C=C(C)C(Cc1c(OC)ccc(C(=O)/C=C/c2ccc(O)cc2)c1O)OO (centres undefined) do in these assays?
UPR CHOP act: 47*; Mdm2 MdmX PPI: 34; XBP1 UPR activ: 2; B2AR ag: 10; CHOP UPR conf: 19

What do the screens show for `COc1ccc(Oc2cc(NC(=O)c3nn(C)cc3[N+](=O)[O-])cc([N+](=O)[O-])c2)cc1`?
UPR CHOP act: 17; Mdm2 MdmX PPI: 76*; XBP1 UPR activ: 2; MDM2 E3 inh: -24; Dynein cargo inh: -4*; B2AR ag: 12; Dynein inh conf: active; Mdm2-MdmX conf: 96*; FLuc counter: 46*

How did CCc1ccc(N2C(=O)NC(=O)C(CCc3ccncc3)(CCc3ccncc3)C2=O)cc1 do in these assays?
UPR CHOP act: 2; Mdm2 MdmX PPI: -8; XBP1 UPR activ: -2; MDM2 E3 inh: -7; Dynein cargo inh: 0.17; B2AR ag: -3

Results for C=C1C(=O)O[C@H]2C[C@@H](C)[C@@H]3C=CC(=O)[C@@]3(C)C[C@H]12 ?
UPR CHOP act: 7; Mdm2 MdmX PPI: 100*; XBP1 UPR activ: -6; MDM2 E3 inh: 35*; Dynein cargo inh: -3.8*; Dynein inh conf: active; Mdm2-MdmX conf: 96*; FLuc counter: 53*

Results for CCN(CC)c1ccc(C=C2C(=O)NC(=S)NC2=O)cc1 ?
UPR CHOP act: 222*; Mdm2 MdmX PPI: 23; XBP1 UPR activ: 0; MDM2 E3 inh: -9; Dynein cargo inh: -5.1*; B2AR ag: 51*; Dynein inh conf: inconclusive; CHOP UPR conf: 135*

Results for COc1cc(CN2CCN(c3cc(C)ccc3C)CC2)ccc1O ?
UPR CHOP act: 393*; Mdm2 MdmX PPI: 31; XBP1 UPR activ: 14; MDM2 E3 inh: 6; Dynein cargo inh: -0.23; B2AR ag: 7; CHOP UPR conf: 152*
